SKN-1 inh: blocks SKN-1 activity in C. elegans; 360,000 compounds, 0.49% hits; C. elegans VP596 Pgst-4::GFP/RFP ratio, acrylamide-induced, 24 h; AID 624304; inhibition, % at 21.8 µM;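 active = interference check ratio from 0.5 to 1.5 plus GFP to RFP signal ratio inhibition reaching or exceeding a fixed threshold, cut at about 30% in these data, passing the limit was not always enough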
MsrA inhibitor: inhibitors of bovine MsrA; purified bovine MsrA, absorbance read-out; inhibition, % at 15.5 µM; 360,000 compounds, 0.75% hits;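 note: 0% = vehicle wells with enzyme and 100% = reference inhibitor wells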
bovine MsrA act: bovine methionine sulfoxide reductase A activation; purified bovine MsrA, absorbance read-out; 360,000 compounds, 0.3% hits; activation, % at 10.6 µM; AID 602163; in the data active = activation above about 7.5%;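 note: 0% = vehicle and 100% = reference activator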
MT1-MMP act inh: inhibitors of human MT1-MMP activation; HT1080 RFP-PRO-GFP cells, GFP/RFP ratio fluorescence, overnight; percent of plate control window, DMSO zero; 360,000 compounds, 0.061% hits; GFP/RFP ratio change, % at 20 µM; P50281;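 active = GFP/RFP ratio change of at least 30% with cell ATP level not reduced by more than half and red fluorescence within 50% of control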
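system = RFP-PRO-GFP reporter HT1080 cells | dosing = 20 µM single dose, 1% DMSO | timing = overnight cell settling, then overnight compound exposure, 37 °C, 5% CO2 | read-out basis = GFP/RFP fluorescence ratio | controls = DMSO and RFP-L50D-GFP cell wells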
p-CIP stab down: compounds decreasing mouse p/CIP protein stability; Q05BA5; F442A p/CIP-EGFP cells, EGFP fluorescence, 16 h; decrease of EGFP signal, % at 10 µM; 290,000 compounds, 0.01% hits;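 active = EGFP signal decrease of at least 30% at 10 µM or well 3 SD below plate mean, unless failing retest; inactive = the rest, including hits failing retest or dose response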
MsrA inh confirm: bovine MsrA inhibition, confirmed; 2,300 compounds, 41% hits; purified bovine MsrA, absorbance read-out; shares compounds with MsrA inhibitor; inhibition, % at 15.5 µM;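 note: coupled to thioredoxin reductase with NADPH and selenocystamine and DMSO as substrate; 0% = vehicle only and 100% = full effect of reference inhibitor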
* hit, by the source's call; nt = no result given; ! = not confirmed by another sample. A selection: hits, their analogues and other compounds. The true share with any hit is near 1.6%. Cut-off read from the data, not from the text of the source, unless noted: active = inhibition above about 4.5%; inactive = the rest.

SMILES | SKN-1 inh | MsrA inhibitor | bovine MsrA act | MT1-MMP act inh | p-CIP stab down | MsrA inh confirm
COc1ccc(C(=O)NCCc2c[nH]c3ccccc23)cc1OC | 5.8 | 1.2 | -2.6 | 1.0 | -1.1 | nt
CC(Nc1c([N+](=O)[O-])c(=O)oc2ccccc12)C(Cl)c1ccccc1 (stereo not drawn) | -9.4 | 2.0 | -5.7 | -3.3 | 0.0 | nt
CCOC(=O)c1ccc(OCC(=O)c2ccc(O)cc2O)cc1 | 4.3 | 3.5 | -2.6 | -3.4 | -14.0 | nt
COc1ccc2cc(-c3[nH]ncc3CN3CCCC3c3nonc3C)ccc2c1 (stereo not drawn) | -8.5 | 32.8* | -5.9 | -3.9 | -14.6 | 25.7*
O=C(N/N=C/C(Cl)=C/c1ccccc1)c1ccco1 | 0.0 | 8.5* | -6.8 | -0.1 | -20.7 | 6.6*
CC1=C[C@@H]2[C@H]3C(=O)N(Cc4ccccc4)C(=O)[C@H]3[C@@H]1[C@@H]1O[C@@]3(C(=O)N(C)c4ccccc43)C3=C(CCCC3=O)N21 | nt | 0.1 | nt | nt | nt | nt
CC1=C(c2ccc(F)cc2)[N+](=O)C(C)(C)N1[O-] | -12.9 | 4.8* | -11.4 | -2.2 | -14.9 | 0.2
CC1(C)OC(=O)C(=NNc2ccc(C(=O)O)cc2)C(=O)O1 | 15.4 | 4.8* | -4.8 | 0.9 | -5.9 | 2.2
COCCCNC(=O)C(=O)N/N=C/c1cc2c(cc1Br)OCO2 | -4.2 | 5.0* | -2.9 | 5.7 | -9.2 | 2.9
Cc1cc2c(c(=O)o1)[C@@]1(C(=O)N(C)c3c(Br)cccc31)C1=C(CCCC1=O)O2 | nt | 0.1 | nt | nt | nt | nt
O=C(COc1ccccc1F)c1ccc(O)cc1O | -7.6 | 7.6* | -5.9 | -0.5 | 5.5 | 3.7
CCN(CC)CCOC(=O)c1ccc(NC(=O)/C=C/c2cccs2)cc1 | 1.4 | 5.5* | -2.2 | 0.8 | -12.4 | 2.7
COc1ccc2cc3[n+](cc2c1OC)CCc1cc2c(cc1-3)OCO2 | -4.1 | 6.6*! | -6.5 | -12.0 | 3.2 | 5.4*
Cc1cc(=O)oc2c(C(=O)/C=C\c3cccs3)c(O)ccc12 | 1.6 | 5.2* | -6.0 | -4.2 | -6.0 | 6.3*
Cc1ccc(NC(=S)NCC23C=CC(O2)C2C(=O)N(c4ccc(C)cc4)C(=O)C23)cc1 (stereo not drawn) | 9.5 | -0.1 | -5.8 | -0.2 | -6.4 | nt
COc1ccc(Sc2cccc3c2S(=O)(=O)N(C2CC2)C[C@@H](COCc2ccccc2)O3)cc1OC | nt | 1.2 | nt | nt | nt | nt
C(=C\c1nc2ccccc2[nH]1)/c1ccccc1 | -8.6 | 4.7* | -8.5 | 8.7 | -10.2 | 4.1
O=C(NNC(=S)NC(=O)c1ccccc1[N+](=O)[O-])c1ccccc1Cl | -0.5 | 2.0 | -1.0 | 4.0 | 2.6 | nt
C[C@@H]1ON(C)[C@H]2C[C@H]3c4[nH]c5c(-c6cc(Cl)cc(Cl)c6)cccc5c4CCN3C(=O)[C@@H]12 | nt | -1.1 | nt | nt | nt | nt
COc1ccc(NC(=O)c2cccn(CC=C(C)C)c2=O)cc1 | 3.7 | 4.7* | -4.7 | 2.1 | -1.1 | 2.0
Cc1ccc(/C=N\NC(=O)c2ccc3c(c2)OCO3)o1 | -5.3 | 4.9* | -7.7 | -0.5 | 2.7 | 5.4*
CCCn1c(=S)[nH]c2sc3c(c2c1=O)CCCC3 | -0.5 | -0.3 | 0.6 | -0.3 | 8.4 | nt
Cc1noc(C)c1C(=O)Nc1nnc(-c2ccccc2)s1 | 7.8 | 4.3 | -5.6 | 4.4 | -5.4 | nt
CSc1nc(N2CCOCC2)c2c(c1C#N)CCCCC2 | 16.4 | 5.5* | -1.6 | -2.9 | -1.4 | 3.0
O=Cc1cn(-c2ccccc2)nc1-c1cccnc1 | 6.0 | 10.9* | -7.9 | 0.4 | -1.0 | 4.1
SMILES | SKN-1 inh | MsrA inhibitor | bovine MsrA act | MT1-MMP act inh | p-CIP stab down | MsrA inh confirm
Cc1ccc(/C=C/C(=O)Nc2cccc(S(=O)(=O)N3CCOCC3)c2)o1 | -3.7 | 5.0* | -5.9 | -5.4 | -16.4 | 4.9*
COC(=O)C1=C(C)NC(=S)N(C(C)=O)C1c1ccc(OC)c(OC)c1 (stereo not drawn) | 3.0 | 4.7* | -4.7 | 0.9 | -0.9 | 2.6
COc1cccc(/C=N/n2c(C3CCCCC3)n[nH]c2=S)c1 | 3.4 | 8.2* | 2.2 | -8.6 | -6.9 | 6.5*
CCOC(=O)C1=CCN(S(=O)(=O)c2ccc(Br)cc2)C1c1cccc(Br)c1 (stereo not drawn) | nt | 0.9 | nt | nt | nt | nt
CCNC(=O)OC[C@H]1O[C@H](C#Cc2ccc(C(C)(C)C)cc2)C=C[C@H]1OC(C)=O | nt | 1.1 | nt | nt | nt | nt
COC(=O)C1=C(C)N(Cc2cccc(C(F)(F)F)c2)C(=NCc2ccccc2C(F)(F)F)NC1c1ccc(Cl)cc1 (stereo not drawn) | nt | 0.2 | nt | nt | nt | nt
Cc1oc2c(CN3CCOCC3)c(O)ccc2c(=O)c1-c1ccc(Cl)cc1 | -1.2 | 5.3* | -10.9 | -4.4 | -6.0 | 1.3
O=S1(=O)N=C(N2CCCc3ccccc32)c2ccccc21 | 2.7 | 10.1* | -2.1 | 3.5 | 0.2 | 3.3
O=Cc1cn(-c2ccccc2)nc1-c1ccncc1 | -2.1 | 6.0* | -0.8 | -0.9 | -1.5 | 2.2
COc1ccccc1/C=C/C=N/NC(=O)c1cnccn1 | -1.1 | 7.1* | -4.7 | -0.8 | -0.8 | 5.4*
CCOC(=O)Nc1cc2c(cc1[N+](=O)[O-])-c1ccccc1C2=O | 18.7 | -0.7 | -3.1 | 6.1 | nt | nt
O=C(N/N=C/c1ccc[nH]1)c1cccnc1 | 5.3 | 5.7* | -5.2 | 6.1 | 5.1 | 5.2*
FC(F)(F)c1cc(-c2ccccc2)nc(NCC2CCCO2)n1 (stereo not drawn) | 17.5 | 1.1 | 0.7 | -1.0 | -13.0 | nt
COCc1[nH]nc2c1C(c1ccc3c(c1)OCO3)N(c1ccc(OC)cc1)C2=O (stereo not drawn) | nt | 1.2 | nt | nt | nt | nt
Oc1ccc(C=NNC(=S)Nc2cccnc2)nc1 | 9.6 | 7.0* | -2.7 | 7.6 | nt | 5.5*
C[C@@H]1CN([C@H](C)CO)C(=O)c2cc(NS(=O)(=O)c3ccccc3)ccc2O[C@@H](C)CCCCO[C@@H]1CN(C)Cc1ccc(Cl)c(Cl)c1 | nt | 2.9 | nt | nt | nt | nt
COc1cc(/C=N/N=C(\N)c2nonc2N)ccc1O | 16.0 | 5.5* | -5.7 | 3.6 | 5.9 | 4.5
Cc1ccc(S(=O)(=O)c2c(N)n(NC(=O)c3ccco3)c3nc4ccccc4nc23)cc1 | 7.2 | 4.8* | 0.5 | -0.1 | 2.4 | 2.4
CCN(CC)c1ccc(C=NCCc2ccc(S(N)(=O)=O)cc2)cc1 | -17.8 | 4.7* | -12.4 | -8.5 | -15.8 | 2.5
CC(=O)NCc1ccc(S(=O)(=O)N/N=C/c2ccc(Br)cc2)cc1 | 2.2 | 0.7 | -2.1 | -6.0 | -20.9 | nt
CCN(CC)CC(C)CNC(=O)C1(O)c2ccccc2NC(=O)N1c1ccc(Cl)c(Cl)c1 (stereo not drawn) | 5.3 | -0.6 | -2.0 | -2.2 | -4.0 | nt
CCN(CC)c1ccc(/C=N/NC(=O)Nc2ccccc2)cc1 | 15.4 | 3.3 | -3.2 | -0.3 | -1.2 | nt
Cc1ccc(C(=O)N/N=C\c2ccc[nH]2)cn1 | 8.6 | 6.6* | -2.9 | 2.9 | 2.3 | 4.2
COc1ccc(N/C(=C\C(=O)c2ccccc2)c2ccccc2)cc1OC | nt | 1.3 | nt | nt | nt | nt
C[C@H]1[C@@H](c2ccccc2)Oc2c(Cl)cccc2S(=O)(=O)N1C | nt | 0.1 | nt | nt | nt | nt
Cc1cccc(NC(=S)NC(=O)/C=C/c2ccco2)c1 | 6.9 | 24.8* | -4.6 | -4.3 | 5.7 | 1.3
Cc1ccccc1OCC(=O)N/N=C/c1ccc([N+](=O)[O-])o1 | -8.5 | 4.1 | -10.3 | nt | -12.1 | nt
C=CCN1CC(COc2ccc(OC)cc2)OCCS1(=O)=O (stereo not drawn) | nt | -1.2 | nt | nt | nt | nt

From PubChem BioAssay
